From ChEMBL document CHEMBL4765251, “Efficient identification of novel anti-glioma lead compounds by machine learning models” (Eur J Med Chem, 2020)
Active and inactive are the calls of the source. No cut-off for these calls is given here.

Legend:
[1] = Hematological toxicity in C57BL/6 mouse xenografted with C57BL/6 mouse GL261 cells assessed as hematocrit level in blood at 100 mg/kg, po or ip administered once daily for 10 days starting from 7 days post tumor cell inoculation and measured on day 17 (reference value: 44.5 +/- 1.8%); assay type: organism-based; conditions: in vivo, 240 h, dose 100 mg/kg/day, time 10 day
[2] = Toxicity in C57BL/6 mouse xenografted with C57BL/6 mouse GL261 cells assessed as body weight at 100 mg/kg, ip administered once daily for 10 days starting from 7 days post tumor cell inoculation; assay type: organism-based; conditions: in vivo, 240 h, dose 100 mg/kg/day, time 10 day
In short: (§1)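 Orthotopic model: 5x10^4 GL261 cells in 2 µL serum-free DMEM injected into the right hemisphere of 60-day-old male and female C57BL/6 mice (17-25 g) under ketamine/xylazine. Treatment began 7 days later, n=9 per group. Compound was given in 0.9% saline with 10% DMSO and 0.3% Tween-80, as 100 µL ip or 200 µL by gavage. Body weight change (final minus initial) and mortality were monitored.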

[3] = Toxicity in C57BL/6 mouse xenografted with C57BL/6 mouse GL261 cells assessed as mortality at 100 mg/kg, po administered via gavage once daily for 10 days starting from 7 days post tumor cell inoculation; assay type: organism-based; conditions: in vivo, 240 h, dose 100 mg/kg/day, time 10 day; in short: as §1
[4] = Nephrotoxicity in C57BL/6 mouse xenografted with C57BL/6 mouse GL261 cells assessed as serum creatinine level at 100 mg/kg, po or ip administered once daily for 10 days starting from 7 days post tumor cell inoculation and measured on day 17 (reference value: 0.4 +/- 0.3 mg/dl); assay type: toxicity, organism-based; conditions: in vivo, 240 h, dose 100 mg/kg/day, time 10 day
Rattus norvegicus [5] = species on record: Rattus norvegicus; test: Inhibition of TrxR in rat liver assessed as reduction in TNB formation using DTNB and NADPH as substrate at 100 uM preincubated with enzyme for 15 mins followed by NADPH addition by absorbance based analysis; assay type: tissue-based
In short: (§2)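 TrxR activity was measured at 37 °C in 100 mM potassium phosphate pH 7.0 with 2 mg/mL DTNB and 0.01 mg/mL enzyme. Enzyme was preincubated for 15 min with compound or DMSO, then the reaction was started with 0.2 mg/mL NADPH. TNB formation was followed at 412 nm (ε 13.6 mM-1 cm-1). Assays were run in duplicate, with enzyme-free blanks subtracted.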

U-87 MG = test: Antiproliferative activity against human U87MG cells assessed as cell growth inhibition measured after 72 hrs by SRB assay; assay type: functional, cell-based, U-87MG ATCC
In short: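 U87MG human glioma cells grown in DMEM with 10% FBS at 37 °C, used up to 30 passages and treated at 40-50% confluence. Exposed to 0.1-100 µM for 72 h, with DMSO at most 0.1% final. TCA-fixed, stained with SRB, dye solubilized in Tris pH 10.5, read at 510 nm, expressed as % of DMSO controls. Mean ± SD of three independent assays.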

[6] = Hepatotoxicity in C57BL/6 mouse xenografted with C57BL/6 mouse GL261 cells assessed as serum ALT level at 100 mg/kg, po or ip administered once daily for 10 days starting from 7 days post tumor cell inoculation and measured on day 17 (reference value: 7.6 +/- 4.2 U/L); assay type: toxicity, organism-based; conditions: in vivo, 240 h, dose 100 mg/kg/day, time 10 day
[7] = Selectivity index, ratio of CC50 for Wistar rat astrocytes to EC50 for human U87MG cells
In short: (§3)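 Selectivity index is astrocyte CC50 divided by the glioma-line EC50, both from 72 h SRB assays. No index is given when astrocyte cytotoxicity could not be calculated at the highest concentration tested.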

[8] = Hematological toxicity in C57BL/6 mouse xenografted with C57BL/6 mouse GL261 cells assessed as WBC level in blood at 100 mg/kg, po or ip administered once daily for 10 days starting from 7 days post tumor cell inoculation and measured on day 17 (reference value: 8.6 +/- 1.6x10^3/uL); assay type: organism-based; conditions: in vivo, 240 h, dose 100 mg/kg/day, time 10 day
U-251 = test: Antiproliferative activity against human U251MG cells assessed as cell growth inhibition measured after 72 hrs by SRB assay; assay type: functional, cell-based; conditions: U-251, 72 h
C6 [9] = test: Antiproliferative activity against rat C6 cells assessed as cell growth inhibition measured after 72 hrs by SRB assay; assay type: functional, cell-based; conditions: C6, 72 h
[10] = Selectivity index, ratio of CC50 for Wistar rat astrocytes to EC50 for human U-251 MG cells; in short: as §3
[11] = Toxicity in C57BL/6 mouse xenografted with C57BL/6 mouse GL261 cells at 100 mg/kg, po administered via gavage once daily for 10 days starting from 7 days post tumor cell inoculation; assay type: organism-based; conditions: in vivo, 240 h, dose 100 mg/kg/day, time 10 day; in short: as §1
[12] = Toxicity in C57BL/6 mouse xenografted with C57BL/6 mouse GL261 cells at 100 mg/kg, ip administered once daily for 10 days starting from 7 days post tumor cell inoculation; assay type: organism-based; conditions: in vivo, 240 h, dose 100 mg/kg/day, time 10 day; in short: as §1
C6 [13] = test: Antiproliferative activity against rat C6 cells assessed as cell growth inhibition preincubated with NAC for 1 hr prior to compound challenge and measured after 72 hrs by SRB assay; assay type: functional, cell-based
In short: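 C6 cells were pretreated with 2 mM N-acetylcysteine for 1 h, then exposed to compound for 72 h. Viability was measured by SRB assay relative to DMSO-treated controls. Auranofin served as the reference thiol-reactive control.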

[14] = Antitumor activity against C57BL/6 mouse GL261 cells xenografted in C57BL/6 mouse assessed as reduction in tumor volume at 100 mg/kg, ip administered once daily for 10 days starting from 7 days post tumor cell inoculation and measured on day 17; assay type: functional; conditions: C57BL/6, GL261, ip, 240 h, time 10 day
In short: (§4)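 GL261 cells (5x10^4 in 2 µL DMEM) were injected into the right hemisphere of 60-day-old male and female C57BL/6 mice (17-25 g) under ketamine/xylazine. From day 7, mice received compound once daily for 10 days (n=9 per group), by gavage (200 µL) or ip (100 µL). Vehicle was 0.9% saline with 10% DMSO and 0.3% Tween-80. Tumor volume was taken as the summed segmented areas of three H&E coronal sections.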

[15] = Cytotoxicity against Wistar rat astrocytes assessed as cell growth inhibition measured after 72 hrs by SRB assay; assay type: cell-based, Astrocyte
In short: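 Primary astrocytes taken from the cortex of 2-day-old Wistar rats by mechanical dissociation, grown on poly-L-lysine in high-glucose DMEM and treated at 90% confluence (12-15 days). Exposed to 0.1-100 µM for 72 h, then SRB assay with absorbance read at 510 nm against DMSO controls. Mean ± SD of three independent assays.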

[16] = Hematological toxicity in C57BL/6 mouse xenografted with C57BL/6 mouse GL261 cells assessed as blood glucose level at 100 mg/kg, po or ip administered once daily for 10 days starting from 7 days post tumor cell inoculation and measured on day 17 (reference value: 108 +/- 13 mg/dl); assay type: organism-based; conditions: in vivo, 240 h, dose 100 mg/kg/day, time 10 day
[17] = (§5) Inhibition of TrxR in rat liver assessed as reduction in TNB formation using DTNB and NADPH as substrate preincubated with enzyme for 15 mins followed by NADPH addition by absorbance based analysis; assay type: tissue-based; in short: as §2
Rattus norvegicus [18] = species on record: Rattus norvegicus; test: as §5; assay type: tissue-based; in short: as §2
[19] = Selectivity index, ratio of CC50 for Wistar rat astrocytes to EC50 for rat C6 cells; in short: as §3
GL261 [20] = test: Antitumor activity against C57BL/6 mouse GL261 cells xenografted in C57BL/6 mouse assessed as reduction in tumor volume at 10 to 100 mg/kg, po administered via gavage once daily for 10 days starting from 7 days post tumor cell inoculation and measured on day 17; assay type: functional, organism-based; conditions: dose 10-100 mg/kg/day, time 10.0 day; in short: as §4
C6 [21] = test: Antiproliferative activity against rat C6 cells assessed as cell growth inhibition measured after 72 hrs in presence of 0.0001 to 0.001% Triton X-100 by SRB assay; assay type: functional, cell-based
In short: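 Rat C6 glioma cells were incubated for 72 h in medium with no detergent or with 0.0001% or 0.001% Triton X-100, as a check for aggregation-based cytotoxicity. Viability was read by SRB assay and an EC50 was derived from concentration-response curves. Mean ± SD of three independent assays.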

[22] = Toxicity in C57BL/6 mouse xenografted with C57BL/6 mouse GL261 cells assessed as body weight at 100 mg/kg, po administered via gavage once daily for 10 days starting from 7 days post tumor cell inoculation; assay type: organism-based; conditions: in vivo, 240 h, dose 100 mg/kg/day, time 10 day; in short: as §1
[23] = Toxicity in C57BL/6 mouse xenografted with C57BL/6 mouse GL261 cells assessed as mortality at 100 mg/kg, ip administered once daily for 10 days starting from 7 days post tumor cell inoculation; assay type: organism-based; conditions: in vivo, 240 h, dose 100 mg/kg/day, time 10 day; in short: as §1
[24] = Hepatotoxicity in C57BL/6 mouse xenografted with C57BL/6 mouse GL261 cells assessed as serum ALP level at 100 mg/kg, po or ip administered once daily for 10 days starting from 7 days post tumor cell inoculation and measured on day 17 (reference value: 19.1 +/- 8.9 U/L); assay type: toxicity, organism-based; conditions: in vivo, 240 h, dose 100 mg/kg/day, time 10 day
Astrocyte = test: Cytotoxicity against Wistar rat astrocytes assessed as cell growth inhibition at 100 uM measured after 72 hrs by SRB assay; assay type: cell-based
GL261 [25] = test: Antitumor activity against C57BL/6 mouse GL261 cells xenografted in C57BL/6 mouse assessed as reduction in tumor volume at 20 mg/kg, po administered via gavage once daily for 10 days starting from 7 days post tumor cell inoculation and measured on day 17; assay type: functional, organism-based; conditions: dose 20.0 mg/kg/day, time 10.0 day
GL261 [26] = test: Antitumor activity against C57BL/6 mouse GL261 cells xenografted in C57BL/6 mouse assessed as reduction in tumor volume at 20 mg/kg, ip administered once daily for 10 days starting from 7 days post tumor cell inoculation and measured on day 17; assay type: functional, organism-based; conditions: dose 20.0 mg/kg/day, time 10.0 day

Structure (SMILES) | Activity [1] [%] | Activity [2] | Activity [3] | Activity [4] [mg/dL] | inhibition (Rattus norvegicus [5]) [%] | EC50 (U-87 MG) [µM] | Activity [6] [U/L] | Ratio CC50/EC50 [7] | Activity [8] | EC50 (U-251) [µM] | EC50 (C6 [9]) [µM] | Ratio CC50/EC50 [10] | Activity [11] | Activity [12] | Activity (C6 [13]) | CC50 at 72 h [15] [µM] | Activity [16] [mg/dL] | Ratio CC50/EC50 [19] | Activity (GL261 [20]) | Activity (C6 [21]) | further results
Cc1cccc(C(=O)/C=C/c2ccc([N+](=O)[O-])o2)c1 | 46 | Non-Toxic | Non-Toxic | 0.4 | 95.2 | 3.3 | 6.2 | 15.8 | 8.4 10^3 /uL | 2.3 | 2.1 | 22.7 | Non-Toxic | Non-Toxic | inactive | 52.2 | 108 | 24.8 | inactive | Active | inhibition in vivo at 100 mg/kg/day [14]: 43.8%; IC50 [17]: 25 µM; inhibition (Rattus norvegicus [18]): Dose-dependent effect; Activity [22]: Non-Toxic; Activity [23]: Non-Toxic; Activity [24]: 20.3 U/L
CCCCc1ccc(C(=O)/C=C/c2ccc([N+](=O)[O-])o2)cc1 | 45.5 | Non-Toxic | Non-Toxic | 0.3 | 80.7 | 5.8 | 19.8 | 7.1 | 9.5 10^3 /uL | 3.9 | 1.7 | 10.6 | Non-Toxic | Non-Toxic | inactive | 41.2 | 94 | 24.2 | inactive | Active | IC50 [17]: 25 µM; inhibition (Rattus norvegicus [18]): Dose-dependent effect; Activity [22]: Non-Toxic; Activity [23]: Non-Toxic; Activity [24]: 22.2 U/L
O=C(/C=C/c1ccc([N+](=O)[O-])o1)c1cccc(Br)c1 | 45.3 | Non-Toxic | Non-Toxic | 0.5 | 78.7 | 6.8 | 9.9 | 5.2 | 9.2 10^3 /uL | 5.8 | 1.4 | 6.1 | Non-Toxic | Non-Toxic | inactive | 35.6 | 109 | 25.4 | inactive | Active | inhibition in vivo at 100 mg/kg/day [14]: 41.3%; Activity [22]: Non-Toxic; Activity [23]: Non-Toxic; Activity [24]: 20.6 U/L
Cn1nnc2c(C(N)=O)ncn2c1=O [TEMOZOLOMIDE] | – | – | – | – | – | > 200 | – | – | – | > 200 | 60.5 | – | – | – | – | – | – | – | – | – | Activity (Astrocyte): Non-Toxic; Activity (GL261 [25]): inactive; Activity (GL261 [26]): Active
